Source: article PMC3128789 (Nuclear medicine and biology, 2011)
Read-outs that look alike come from different tables or passages of the source.

Assays:
hexokinase = settings: cited from earlier work
[1] = by 5 h; cited from earlier work
glucose dehydrogenase = settings: enzyme derived from rat liver; cited from earlier work
[2] = Urinary excretion of radioactivity; assay type: in vivo, Sprague-Dawley rats; settings: by 24 h, 3H radioactivity
Outline: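 Rats under isoflurane received 74 kBq (2 μCi) [1-³H]6FDG by tail vein and were handled as in the ¹⁸F study: recovery in a metabolic cage for the later time points. Urine radioactivity was counted directly and expressed as a percentage of injected radioactivity at 1, 6 and 24 h.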

[3] = assay type: in vivo, Sprague-Dawley rats
[4] = HPLC quantification of neutral radioactivity; assay type: in vivo, Sprague-Dawley rats
[5] = assay type: in vivo, Sprague-Dawley rats; settings: 1 h biodistribution time
[6] = intact rats, without phlorizin (SGLT inhibitor) pre-treatment; cited from earlier work
[7] = assay type: in vivo, Sprague-Dawley rats; settings: liver
Outline: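 Rats under 2% isoflurane in oxygen received the tracer by tail vein: about 37 MBq (1 mCi) for the 1 h point and 370 MBq (10 mCi) for 6 h. Tissues were homogenised in 8 mL/g ice-cold ethanol:PBS:water (65:10:25) and spun 15 min at 23,500 × g, 4 °C. The methanol-water extract was dried, taken up in water and run on formate-form AG 1-X8 anion exchange, eluting with water then formic acid. Columns were counted afterwards.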

[8] = assay type: in vivo, Sprague-Dawley rats; settings: average of all tissues, 1 h after i.v. injection

What does the source list for `CO[C@@H]([C@H](O)[C@H](O)CO)[C@@H](O)C=O` [3OMG, 3-O-methyl-glucose, reference compound]?
phosphorylation by hexokinase in vitro (hexokinase): can be phosphorylated; urinary excretion [1]: 50%

With `C[C@@H](O)[C@@H](O)[C@H](O)[C@@H](O)C=O` [6-deoxy-D-glucose] as the compound, how does the “activity of glucose dehydrogenase on substrate” value (“activity … on substrate” for short) (glucose dehydrogenase) read?
Its value is “same activity”.

Which “phosphorylation by hexokinase in vitro” value (hexokinase; preliminary evaluation) does the source give for `O=C[C@H](O)[C@@H](O)[C@H](O)[C@H](O)CF` [6FDG, 6-fluoro-6-deoxy-D-glucose] here?
The value was “lack of its phosphorylation”.

And the “activity … on substrate” value (glucose dehydrogenase)?
Its value is “same activity”.

And the “urinary excretion of radioactivity, percentage of injected radioactivity” value [2]?
The value was “less than 8%”.

Which “activity … on substrate” value (glucose dehydrogenase) does the source give for `OC[C@H]1OC(O)[C@H](O)[C@@H](O)[C@@H]1O` (stereo partly drawn) [D-glucose] here?
Its value is “same activity”.

Which blood radioactivity ([3]; 24 h after i.v. injection) does the source give for `[3H]C1(O)O[C@H](CF)[C@@H](O)[C@H](O)[C@H]1O` (stereo partly shown) [[1-^3H]6FDG] here?
The blood radioactivity was “negligible”.

What about the “percentage of 3H radioactivity eluting with water, anion exchange column” value (from here on “percentage … with water, anion exchange column”) ([3]; average across tissues, 1 h) of the same compound?
Its value is 101%.

And the “percentage … with water, anion exchange column” value ([3]; average across tissues, 24 h)?
The value was 95%.

What about the “percentage … with water, anion exchange column” value ([3]; individual tissues, 1 h) of the same compound?
The value was at least 90%.

What about the “percentage of radioactivity eluting as [1-3H]6FDG (HPLC)” value ([4]; blood, 6 h) of the same compound?
Its value is over 99%.

What about the “percentage of radioactivity eluting as 6FDG (HPLC)” value (shortened to “percentage … as 6FDG (HPLC)”) ([4]; heart, 1 h (lowest tissue)) of the same compound?
Its value is 90%.

What about the “percentage of radioactivity eluting as [1-3H]6FDS (HPLC)” value ([4]; heart, 6 h (highest tissue)) of the same compound?
Its value is 28%.

What about the “percentage … as 6FDG (HPLC)” value ([4]; heart, 6 h (lowest tissue)) of the same compound?
Its value is 69%.

What about the “percentage of radioactivity eluting as [1-3H]6FDS (HPLC)” value ([4]; skeletal muscle, 24 h (highest tissue)) of the same compound?
The value was 31%.

And the “percentage … as 6FDG (HPLC)” value ([4]; skeletal muscle, 24 h (lowest tissue))?
The value was 65%.

And the “percentage of 3H radioactivity eluting with water, cation exchange column” value [5]?
The value was about 100%.

For `O=C[C@H](O)[C@@H](O)[C@H](O)[C@H](O)C[18F]` [[^18F]6FDG, [^18F]6-fluoro-6-deoxy-D-glucose], which “urinary excretion of [18F]6FDG” value [6] is on record?
Its value is “little urinary excretion”.

And the “percentage of 18F radioactivity remaining bound to the anion exchange column” value ([7]; 1 h)?
The value was 1%.

And the “percentage of 18F radioactivity remaining bound to the anion exchange column” value ([7]; 6 h)?
The value was 5%.

And the “percentage of homogenate 18F radioactivity in the methanol-water layer (extraction)” value [8]?
The value was 95.6 ± 2.6%.
